# Source: PubChem BioAssay (several laboratories)
# T cruzi inh – blocks replication of Trypanosoma cruzi; T. cruzi beta-gal in NIH3T3, luminescence, 90 h; inhibition, % (no concentration beside the values); 300,000 tested, 1.4% active; AID 1885;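 active = mean inhibition across valid replicates above about 55%, limit read from the data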;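 note: signal also drops with host cell toxicity which is not excluded here; 0% = plate median of DMSO wells and 100% = zero luminescence signal; higher percent means less beta-gal luminescence so fewer parasites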
#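 Assay system: NIH/3T3 host cells with β-galactosidase reporter T. cruzi; input: 5,000 host fibroblasts per well; compound: single 50 nL compound addition per well in DMSO; timing: ≥90 h infection period, 3 h prior cell attachment; measured by: GalScreen β-gal luminescence, detergent lysis, 60 min; evaluation: percent inhibition of parasite-derived β-gal signal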
# L major viab – inhibitors of Leishmania major promastigote growth; Leishmania major promastigotes, resazurin fluorescence viability; inhibition, % at 10 µM; 200,000 tested, 9% active; in the data active = inhibition above about 50%;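 note: promastigotes grown with compound for 44 hours at 28 °C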
# MPTP inh – inhibitors of mitochondrial permeability transition pore | isolated mouse mitochondria, Ca2+ swelling absorbance, 30 min | inhibition, % at 10 µM | 360,000 tested, 1.4% active | AID 602449;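 active = inhibition of 50% or more, scaled per plate between neutral and stimulator controls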;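 note: 0% = DMSO wells given calcium and 100% = 1 mM EGTA wells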
# DTT redox prof – compounds producing H2O2 with reducing agent – biochemical, NIH compound library profiling, artefact control for MLSCN library redox annotation, primary screen; activation, % at 10 µM; DTT-dependent redox cycling H2O2, phenol red/HRP absorbance; 100% = 100 µM peroxide control, 0% = buffer; 200,000 tested, 0.03% active;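 active = activation of at least 50% relative to the plate's high and low controls in the primary single-dose screen; inactive = activation below 50%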;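 note: compound incubated with DTT at 0.8 mM final as the reducing agent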
# Hep lipid drop – hepatic lipid droplet formation modulation; 240,000 tested, 0.4% active; AML12 mouse hepatocytes, oleate lipid droplets, BODIPY imaging; inhibition, % at 6.5 µM;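 active = lipid droplet intensity inhibited by at least 50%, with more than 500 cells counted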
#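 Technique: fluorescence imaging, 20x objective, two fields per well / Assay system: AML12 hepatocytes (mouse) / Measure: % inhibition of lipid droplet signal / Doses: 6.5 µM single-point dosing / Incubation: overnight exposure / Reagent: 100 µM oleic acid challenge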
# Rh123 counter – Rhodamine 123 counter-screen of mitochondrial pore hits | inhibition, % at 10 µM | AID 624504 | shares compounds with MPTP inh | isolated mitochondria, membrane potential, Rhodamine 123 fluorescence | 5,000 tested, 78% active; in the data active = inhibition above about 22%;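 note: 0% = DMSO vehicle and 100% = positive control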
# MPTP abs DR – MPTP inhibition, dose response swelling confirmation | shares compounds with MPTP inh | IC50, µM | AID 651561 | isolated mitochondria swelling, absorbance | 780 tested, 58% active; in the data active = IC50 below about 20 µM
# MPTP cs DR – counter-screen for mitochondrial permeability transition pore inhibitors, dose response | shares compounds with MPTP inh | isolated mitochondria counterscreen, fluorescence read-out | IC50, µM | 780 tested, 49% active; in the data active = IC50 below about 80 µM
# * marks the source's active call; other numbers are inactive results; i = inactive; ? = inconclusive; . = no result shown. The sample as a whole holds a higher share of hits than the screen did.
SMILES,T cruzi inh,L major viab,MPTP inh,DTT redox prof,Hep lipid drop,Rh123 counter,others
Cc1cccc(C(=O)NC(=S)N2CCN(C)CC2)c1,6,-3,0,-5,.,.,
NS(=O)(=O)c1ccc(NNC(=O)c2ccccc2)cc1,3,.,3,.,8,.,
CCCCSc1nc2sc3c(c2c(=O)[nH]1)CC(C)(CC)OC3 (stereo not drawn),1,.,0,.,7,.,
COc1ccccc1OCCSc1nc2ccc([N+](=O)[O-])cc2s1,9,-10,76*,0,-4,87*,
Cc1oc2cc([N+](=O)[O-])c(O)c([N+](=O)[O-])c2c1C(=O)c1ccc(Cl)cc1,8,.,76*,.,7,59*,
O=C(Nc1cccnc1)Nc1ccccc1Cl,-21,19,1,1,2,.,
O=C(Nc1nc(-c2ccccc2)cs1)c1ccccc1NS(=O)(=O)c1ccc(F)cc1,-8,5,93*,0,-40,35*,
O=C(NCCCN1CCc2ccccc2C1)Nc1ccc(Br)cc1,3,95*,93*,0,3,103*,
CCCCN(C(C)=O)c1c(CC)nc2ccc(C(=O)NCCCN(C)C)cn12,.,.,-2,.,.,.,
Cc1cc(SCC(=O)NCC2CCCO2)nc2ccccc12 (stereo not drawn),-7,.,1,.,-10,.,
COC(=O)c1cc(S(=O)(=O)N2CCN(c3cccc(Cl)c3)CC2)c[nH]1,6,.,0,.,6,.,
CC(=O)Nc1ccc(CCc2nc3ccccc3[nH]2)cc1,-4,.,0,.,7,.,
CCOc1ccc(C(=O)NC(=S)Nc2cccnc2)cc1[N+](=O)[O-],10,-8,0,0,-3,.,
CC1(C(=O)Nc2ccc3c(c2)OCO3)CC1(Cl)Cl (stereo not drawn),5,.,0,.,-6,.,
O=C(NCc1ccccc1)Nc1cccn(Cc2ccccc2)c1=O,-17,9,0,0,-2,.,
COc1ccc(OC)c(NC(=O)c2ccc3c(c2)C(=O)N(CC2CCCO2)C3=O)c1 (stereo not drawn),-3,.,-1,.,-8,.,
C=C(C)COc1ccc(-c2[nH]ncc2Oc2ccccc2OCC)c(O)c1,.,39,2,0,-3,.,
CCc1c(C(=O)Nc2ccc(OC)c(Cl)c2)[nH]c(C)c1C(C)=O,29,24,88*,0,.,95*,
Cc1c(Nc2cc(N3CCOCC3)c3nonc3c2[N+](=O)[O-])c(=O)n(-c2ccccc2)n1C,-3,5,.,1,20,.,
O=C(NC1CCCCC1)c1sc(=S)n2c1[nH]c(=O)c1ccccc12,-17,-11,90*,1,.,92*,
Cc1ccc(NC(=O)c2ccc(Cl)c(N3C(=O)C=CC3=O)c2)cc1,.,1,84*,1,.,86*,
O=C(Cc1ccc(S(=O)(=O)N2CCCCC2)s1)Nc1ccc(F)c(F)c1,20,18,67*,0,-13,83*,
COC(=O)CCC(C)C1CCC2C3CCC4CC(O)CCC4(C)C3CC(O)C12C (stereo not drawn),.,.,0,.,.,.,
O=C(Nc1cccc(Cl)c1)Nc1nc(-c2ccccc2)cs1,?,26,94*,0,16,83*,
O=C(Nc1ccc(Cl)c(Cl)c1)c1cccc(S(=O)(=O)NCc2cccnc2)c1,48,7,104*,1,-2,84*,
SMILES,T cruzi inh,L major viab,MPTP inh,DTT redox prof,Hep lipid drop,Rh123 counter,others
Cc1ccccc1CNC1CCCCC1,-13,-8,0,0,-6,.,
Cc1ccc(F)c(NC(=O)/C(C#N)=C(\O)c2ccc(C(C)(C)C)cc2)c1,-2,0,83*,-2,1,71*,
Cc1ccc(NC(=O)C2CCN(S(=O)(=O)c3ccc4c(c3)NC(=O)C(C)S4)CC2)cc1Cl (stereo not drawn),19,.,96*,.,-56,97*,
O=C(Nc1cccc(Cl)c1Cl)c1snnc1-c1ccccc1,-4,3,4,1,.,.,
O=C(Nc1cccs1)Nc1c(F)c(F)cc(F)c1F,3,-5,3,0,-28,.,
Cc1nc(NCCc2ccccc2)c2oc3ccccc3c2n1,-14,90*,97*,0,-40,75*,
N#C/C(=C\c1ccc(O)cc1)c1nc2ccccc2o1,16,.,87*,.,-8,90*,
COc1ccc(CNC(=O)c2cccc3c(-c4ccc(F)c(F)c4)coc23)cc1OC,.,.,88*,.,.,80*,
Cc1ccc(-n2cc(CN3CCNC(=O)CC3)c(-c3ccc(F)cc3)n2)cc1,21,.,1,.,2,.,
CCC(C)c1ccc(C(C)NC(=S)NC2CCCCC2)cc1 (stereo not drawn),38,.,59*,.,-5,103*,
COc1ccc(NC(=O)c2cccs2)cc1,-21,2,-12,0,-2,.,
CCO/C(C)=N/Oc1cncnc1,.,.,0,.,.,.,
CCN1CCN(c2cc(-c3ccccc3)nc3cc(-c4cccc(F)c4)nn23)CC1,36,68*,99*,1,-2,-23,MPTP abs DR=11*;MPTP cs DR=>80
O=C(NNC(=O)C1CC=CCC1)c1ccccc1Cl (stereo not drawn),13,.,1,.,4,.,
O=S(=O)(N/N=C\c1ccc2c(c1)OCO2)c1ccc(Cl)cc1,-5,-4,0,0,.,.,
CC(C)(C)c1ccc(C(=O)C2CCCN(C(=O)c3ccccn3)C2)cc1 (stereo not drawn),17,.,70*,.,-6,93*,
CCOC(=O)c1cc2c(ccn2C)n1Cc1ccccc1C,17,7,2,0,-22,.,
O=C(NNC(=S)Nc1cccc2ccccc12)c1cccc(Br)c1,-4,-9,68*,0,5,87*,
Cc1cc(/C=N/n2cnnc2)c(C)n1-c1ccc(OCc2ccc(Cl)cc2Cl)cc1,44,98*,108*,2,-86,101*,
N#CC1=C(N)NC(SCC(=O)Nc2ccc(Br)cc2)=C(C#N)C12CCCCC2,28,84*,89*,-1,3,89*,
CC(=O)N1CCOc2ccc(S(=O)(=O)N3CCC(C(=O)NCc4ccc(Cl)cc4)CC3)cc21,.,.,0,.,.,.,
O=c1[nH]nc(Cc2ccc(-c3ccc(Cl)cc3)o2)c2ccccc12,4,6,64*,2,4,20,MPTP abs DR=>100;MPTP cs DR=10*
O=C(Nc1cccc(-c2csc(Nc3cccc(C(F)(F)F)c3)n2)c1)c1cc([N+](=O)[O-])cc(C(F)(F)F)c1,42,.,7,.,47,.,
